# Test results as given in paper PMC4477354 (Diabetes, 2015).
# Like-named read-outs stand apart in the source and are kept apart here.
# Columns and labels:
# [1] = type: in vivo, mouse; details: mice, 1 unit/kg s.c. daily for 6 weeks, n = 7-9/group, P < 0.05
# Summary of the method: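 Mice, n = 7–9/group, were injected s.c. daily for 6 weeks with saline, GLAR or DET (1 unit/kg). CSF from the cisterna magna (isoflurane, 4-h fast) and EDTA plasma were taken 24 h after the last dose. Insulin measured by ELISA on 10 µL CSF or 5 µL plasma, against standards from the injected insulins.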
# [2] = men, plasma glucose comparably clamped; cited from earlier work
# [3] = clinical trials, basal insulin replacement; cited from earlier work
# insulin receptor = details: mice, cited from earlier work
# [4] = overweight humans, intravenous; cited from earlier work
# [5] = type: in vivo, rat; details: rats
# Summary of the method: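 Overnight-fasted rats, n = 8–10/dose, got NPH insulin or DET i.p. at 0, 0.1, 0.3, 1, 3 or 10 units/kg. They were anesthetized with isoflurane at 25 min and cisternal CSF drawn at 30 min, then blood collected. Insulin by ELISA (2 h at 4°C; conjugate 30 min; substrate 40 min). Glucose by glucometer in duplicate. Factorial ANOVA.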
# [6] = type: in vivo, mouse; details: mice, 1 unit/kg s.c.; for CSF insulin at 6 and 12 h: Ps < 0.05; for time by which plasma insulin had returned to baseline: sampled 0, 6, 12, 24, 48 h
# Summary of the method: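 Mice fasted 4 h, n = 7–8/group, given 1 unit/kg s.c. GLAR or DET. CSF (~15 µL, glass capillary) drawn from the cisterna magna under isoflurane at baseline and 6, 12, 24, 48 h, then trunk blood taken into chilled EDTA. Insulin measured by ELISA against standards made from each injected insulin. Blood-contaminated CSF discarded; factorial ANOVA.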
# [7] = extended by albumin binding of the attached fatty acid; cited from earlier work
# [8] = Food intake and body weight after third-ventricular; type: in vivo, rat; details: rats, 8 mU I3VT
# Summary of the method: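 Rats carried a third-ventricle cannula (2.2 mm posterior to bregma, midline), checked by drinking >5 mL within 30 min after 10 ng angiotensin II. Rats (n = 16) were handled for 4 days with food removed for the last 4 h of light. In randomized crossover 1 week apart, they received 8 mU DET or NPH insulin, or 2 µL saline, 1 h before dark. Food returned at dark; intake and weight taken at 24 and 48 h. Repeated-measures ANOVA, Tukey.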
# [9] = type: in vivo, rat; details: rats, 0.5 units/kg s.c.; for CSF insulin at 6, 12 and 24 h / plasma glucose at 6 h and 12 h: Ps < 0.05; for time by which plasma insulin had returned to baseline: sampled 0, 6, 12, 24, 48, 72 h
# Summary of the method: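 Overnight-fasted rats, n = 7–8/group, received GLAR or DET 0.5 units/kg s.c. CSF (~150 µL) taken from the cisterna magna under isoflurane at 0, 6, 12, 24, 48 or 72 h, then blood collected after decapitation. Insulin by ELISA with standards from each injected insulin (450 minus 630 nm). Plasma glucose by glucometer in duplicate. Factorial ANOVA.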
# [10] = Food intake, body weight and body composition; type: in vivo, mouse; details: mice, P < 0.05; for body fat compared with the saline-control group: NMR
# Summary of the method: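 Mice were first matched by fat mass using NMR while conscious. They then received (n = 12/group) daily s.c. saline, DET or GLAR at 1 unit/kg for 6 weeks. Body weight and food intake recorded weekly; NMR body composition repeated at the end. Repeated-measures ANOVA with Tukey post hoc.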
# [11] = type: in vivo, rat; details: rats, 0.5 units/kg i.p.
# Summary of the method: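 Rats, n = 6–8/time point, overnight-fasted, were given 0.5 units/kg i.p. NPH insulin or DET. Cisternal CSF taken under isoflurane at 5, 10, 20, 40, 80, 160 or 320 min, followed by EDTA blood. Insulin by ELISA with standards from each injected insulin. Plasma glucose by glucometer in duplicate. Factorial ANOVA.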
# [12] = 1 unit/kg s.c. daily for 6 weeks
substance,measurement,setting,value
Insulin detemir,CSF insulin relative to controls 24 h after the final injection,[1],had increased insulin
same,electroencephalogram activity in the frontal cortex compared with regular insulin,[2],significant change in electroencephalogram activity
same,food intake compared with regular insulin,[2],significant reduction of food intake
same,weight gain compared with other long-acting formulations,[3],less weight gain
same,uptake into the brain,insulin receptor; insulin in brain tissue extracts,preferential uptake of DET into the brain
same,phosphorylation of the insulin receptor in hypothalamus,insulin receptor,selectively increased phosphorylation of the insulin receptor
same,cerebrocortical activity,[4],increased cerebrocortical activity
same,plasma glucose after 30 min,"[5]; 0-10 units/kg i.p., 30 min postinjection, glucometer",dose-dependent decrease
same,plasma insulin after 30 min,"[5]; 0-10 units/kg i.p., 30 min postinjection, insulin ELISA, n = 8-10/dose",increased at all doses
same,CSF insulin after 30 min,"[5]; 0-10 units/kg i.p., CSF sampled 30 min postinjection, insulin ELISA",elevated after all doses
same,dose at which apparent saturation of CSF insulin levels occurred,"[5]; i.p., 30 min postinjection",≤ 3 units/kg
same,CSF insulin after 24 and 48 h,[6],elevated CSF insulin levels
same,CSF insulin at 6 and 12 h,[6],comparably increased
same,"plasma insulin at 6 h, DET compared with GLAR","[6]; n = 7-8/group, P < 0.05",elevated to a greater extent
same,time by which plasma insulin had returned to baseline,[6],≤ 24 h
same,plasma half-life,[7],5 to 7 h
same,body weight after 24 h,[8]; P < 0.05,significant weight loss
same,body weight after 48 h,[8]; P < 0.05,maintaining this weight loss
same,food intake after 48 h relative to saline,"[8]; crossover, n = 16",remained significantly reduced
same,food intake over 24 h relative to saline,"[8]; crossover, n = 16, P < 0.05",ate significantly less food
same,CSF insulin at 48 h,[9],continued to have elevated CSF insulin
same,"CSF insulin at 6, 12 and 24 h",[9],comparably increased
same,plasma glucose at 6 h and 12 h,[9],reduced
same,"plasma insulin at 6 h, DET compared with GLAR","[9]; n = 7-8/group, P < 0.05",elevated more
same,time by which plasma insulin had returned to baseline,[9],≤ 24 h
same,body fat compared with the saline-control group,[10]; [12],significantly lower
same,cumulative food intake compared with GLAR or saline groups,[10]; [12],significantly lower
same,plasma glucose levels over time,"[11]; 5-320 min, P < 0.05",relatively constant level for the duration of the experiment
same,"plasma glucose at 80, 160 and 320 min, DET relative to NPH",[11]; Ps < 0.05,sustained hypoglycemia
same,"insulin in plasma (160 and 320 min) and CSF (320 min), DET relative to NPH","[11]; planned comparison, P < 0.05",more prolonged elevation of insulin
same,time at which CSF insulin reached baseline,[11]; sampled up to 320 min,> 320 min
same,time at which plasma insulin was no longer elevated relative to baseline,[11]; sampled up to 320 min,> 320 min
insulin glargine,plasma insulin relative to controls 24 h after the final injection,[1],continued to have elevated plasma insulin
same,CSF insulin after 24 and 48 h,[6],lower at 24 h and had returned to baseline by 48 h
same,"plasma insulin at 12 h, DET compared with GLAR",[6]; P < 0.05,higher plasma concentrations
same,CSF insulin at 6 and 12 h,[6],comparably increased
same,time by which plasma insulin had returned to baseline,[6],≤ 48 h
same,CSF insulin at 48 h,[9],returned to baseline
same,plasma glucose at 24 h,[9],remained lower
same,"plasma insulin at 12 h, DET compared with GLAR",[9]; P < 0.05,higher plasma insulin
same,"CSF insulin at 6, 12 and 24 h",[9],comparably increased
same,plasma glucose at 6 h and 12 h,[9],reduced
same,time by which plasma insulin had returned to baseline,[9],≤ 48 h
same,body fat compared with the saline-control group,[10]; [12],higher
same,body weight relative to saline-treated animals by week 6,[10]; 1 unit/kg s.c. daily,increased relative to that of saline-treated animals
